Target: T1, Gonadotropin-releasing hormone receptor (Rattus norvegicus, UniProt P30969)
T1 sequence (P30969 whole entry): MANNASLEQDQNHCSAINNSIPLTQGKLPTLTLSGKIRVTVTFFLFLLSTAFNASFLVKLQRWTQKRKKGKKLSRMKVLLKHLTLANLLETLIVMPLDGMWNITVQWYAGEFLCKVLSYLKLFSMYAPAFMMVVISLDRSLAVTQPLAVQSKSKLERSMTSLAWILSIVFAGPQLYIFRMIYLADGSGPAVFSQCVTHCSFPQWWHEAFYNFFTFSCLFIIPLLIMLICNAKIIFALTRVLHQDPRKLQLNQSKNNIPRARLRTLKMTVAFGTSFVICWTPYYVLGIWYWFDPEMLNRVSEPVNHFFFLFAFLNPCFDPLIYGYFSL
Test: Inhibition of binding of radiolabeled histrelin to Gonadotropin-releasing hormone receptor (GnRHr) in rat pituitary gland membranes
Assay type: cell membranes, Membrane
Procedure, shortened: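 Rat anterior pituitary membranes (male and female glands equal numbers), homogenized in 0.32 M sucrose/aprotinin, 4000g pellet, diluted 15-fold in 10 mM Hepes, 0.2% BSA, pH 7.6. Filtration onto PEI-treated glass filters, scintillation counting. IC50 in nM, duplicate, n = 1.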

Structure (SMILES) | IC50
CC(=O)Nc1ccc(C[C@H](NC(=O)[C@H](CO)NC(=O)[C@@H](Cc2cccnc2)NC(=O)[C@@H](NC(=O)[C@@H](Cc2ccc3ccccc3c2)NC(C)=O)N(C)C(=O)c2ccc(Cl)cc2)C(=O)N[C@H](Cc2ccc(NC(C)=O)cc2)C(=O)N[C@@H](CC(C)C)C(=O)N[C@@H](CCCCNC(C)C)C(=O)N2CCC[C@H]2C(=O)N[C@H](C)C(N)=O)cc1 (mixture of isomers) | 280 nM
CC(=O)Nc1ccc(C[C@@H](NC(=O)[C@H](NC(=O)c2ccc(O)cc2)NC(=O)[C@H](CO)NC(=O)[C@@H](Cc2cccnc2)NC(=O)[C@@H](Cc2ccc(Cl)cc2)NC(=O)[C@@H](Cc2ccc3ccccc3c2)NC(C)=O)C(=O)N[C@@H](CC(C)C)C(=O)N[C@@H](CCCCNC(C)C)C(=O)N2CCC[C@H]2C(=O)N[C@H](C)C(N)=O)cc1 | 0.3 nM
CC(=O)Nc1ccc(C[C@H](NC(=O)[C@H](CO)NC(=O)[C@@H](Cc2cccnc2)NC(=O)[C@@H](NC(=O)c2cnccn2)NC(=O)[C@@H](Cc2ccc3ccccc3c2)NC(C)=O)C(=O)N[C@H](Cc2ccc(NC(C)=O)cc2)C(=O)N[C@@H](CC(C)C)C(=O)N[C@@H](CCCCNC(C)C)C(=O)N2CCC[C@H]2C(=O)N[C@H](C)C(N)=O)cc1 | 2000 nM
CC(=O)Nc1ccc(C[C@H](NC(=O)[C@H](CO)NC(=O)[C@@H](Cc2cccnc2)NC(=O)[C@H](NC(=O)c2cnccn2)NC(=O)[C@@H](Cc2ccc3ccccc3c2)NC(C)=O)C(=O)N[C@H](Cc2ccc(NC(C)=O)cc2)C(=O)N[C@@H](CC(C)C)C(=O)N[C@@H](CCCCNC(C)C)C(=O)N2CCC[C@H]2C(=O)N[C@H](C)C(N)=O)cc1 (single isomer, unassigned) | 1700 nM
CC(=O)Nc1ccc(C[C@@H](NC(=O)[C@H](NC(=O)[C@H](CO)NC(=O)[C@@H](Cc2cccnc2)NC(=O)[C@@H](Cc2ccc(Cl)cc2)NC(=O)[C@@H](Cc2ccc3ccccc3c2)NC(C)=O)N(C)C(=O)c2ccc(NC(C)=O)cc2)C(=O)N[C@@H](CC(C)C)C(=O)N[C@@H](CCCCNC(C)C)C(=O)N2CCC[C@H]2C(=O)N[C@H](C)C(N)=O)cc1 | 0.43 nM
CC(=O)Nc1ccc(C[C@H](NC(=O)[C@H](CO)NC(=O)[C@@H](Cc2cccnc2)NC(=O)[C@H](NC(=O)[C@@H](Cc2ccc3ccccc3c2)NC(C)=O)N(C)C(=O)c2ccc(Cl)cc2)C(=O)N[C@H](Cc2ccc(NC(C)=O)cc2)C(=O)N[C@@H](CC(C)C)C(=O)N[C@@H](CCCCNC(C)C)C(=O)N2CCC[C@H]2C(=O)N[C@H](C)C(N)=O)cc1 | 1.2 nM
CC(=O)Nc1ccc(C[C@H](NC(=O)[C@@H](NC(=O)CO)NC(=O)[C@@H](Cc2cccnc2)NC(=O)[C@@H](Cc2ccc(Cl)cc2)NC(=O)[C@@H](Cc2ccc3ccccc3c2)NC(C)=O)C(=O)N[C@H](Cc2ccc(NC(C)=O)cc2)C(=O)N[C@@H](CC(C)C)C(=O)N[C@@H](CCCCNC(C)C)C(=O)N2CCC[C@H]2C(=O)N[C@H](C)C(N)=O)cc1 (single isomer, unassigned) | 0.056 nM
CC(=O)Nc1ccc(C[C@H](NC(=O)[C@H](NC(=O)[C@@H](Cc2cccnc2)NC(=O)[C@@H](Cc2ccc(Cl)cc2)NC(=O)[C@@H](Cc2ccc3ccccc3c2)NC(C)=O)N(C)C=O)C(=O)N[C@H](Cc2ccc(NC(C)=O)cc2)C(=O)N[C@@H](CC(C)C)C(=O)N[C@@H](CCCCNC(C)C)C(=O)N2CCC[C@H]2C(=O)N[C@H](C)C(N)=O)cc1 (single isomer, unassigned) | 0.9 nM
CC(=O)Nc1ccc(C[C@H](NC(=O)[C@H](NC=O)NC(=O)[C@@H](Cc2cccnc2)NC(=O)[C@@H](Cc2ccc(Cl)cc2)NC(=O)[C@@H](Cc2ccc3ccccc3c2)NC(C)=O)C(=O)N[C@H](Cc2ccc(NC(C)=O)cc2)C(=O)N[C@@H](CC(C)C)C(=O)N[C@@H](CCCCNC(C)C)C(=O)N2CCC[C@H]2C(=O)N[C@H](C)C(N)=O)cc1 | 0.84 nM
CC(=O)Nc1ccc(C[C@H](NC(=O)[C@H](CO)NC(=O)[C@@H](NC(=O)[C@@H](Cc2ccc(Cl)cc2)NC(=O)[C@@H](Cc2ccc3ccccc3c2)NC(C)=O)N(C)C(=O)c2cccnc2)C(=O)N[C@H](Cc2ccc(NC(C)=O)cc2)C(=O)N[C@@H](CC(C)C)C(=O)N[C@@H](CCCCNC(C)C)C(=O)N2CCC[C@H]2C(=O)N[C@H](C)C(N)=O)cc1 (single isomer, unassigned) | 36 nM
CC(=O)Nc1ccc(C[C@H](NC(=O)[C@H](CO)NC(=O)[C@@H](Cc2cccnc2)NC(=O)[C@@H](Cc2ccc(Cl)cc2)NC(=O)[C@@H](Cc2ccc3ccccc3c2)NC(C)=O)C(=O)N[C@H](Cc2ccc(NC(C)=O)cc2)C(=O)N[C@@H](CC(C)C)C(=O)N[C@H](C(=O)N2CCC[C@H]2C(=O)N[C@H](C)C(N)=O)N(C)C(=O)CCNC(C)C)cc1 (single isomer, unassigned) | 0.5 nM
CC(=O)Nc1ccc(C[C@H](NC(=O)[C@H](CO)NC(=O)[C@@H](NC(=O)c2cccnc2)NC(=O)[C@@H](Cc2ccc(Cl)cc2)NC(=O)[C@@H](Cc2ccc3ccccc3c2)NC(C)=O)C(=O)N[C@H](Cc2ccc(NC(C)=O)cc2)C(=O)N[C@@H](CC(C)C)C(=O)N[C@@H](CCCCNC(C)C)C(=O)N2CCC[C@H]2C(=O)N[C@H](C)C(N)=O)cc1 | 0.63 nM
CC(=O)Nc1ccc(C[C@H](NC(=O)[C@H](CO)NC(=O)[C@@H](Cc2cccnc2)NC(=O)[C@@H](Cc2ccc(Cl)cc2)NC(=O)[C@@H](Cc2ccc3ccccc3c2)NC(C)=O)C(=O)N[C@H](Cc2ccc(NC(C)=O)cc2)C(=O)N[C@@H](CC(C)C)C(=O)N[C@@H](CCCCNC(C)C)C(=O)N2CCC[C@H]2C(=O)N[C@H](N)C(N)=O)cc1 | 0.48 nM
CC(=O)Nc1ccc(C[C@H](NC(=O)[C@H](CO)NC(=O)[C@@H](Cc2cccnc2)NC(=O)[C@@H](NC(=O)c2cn[nH]c2N)NC(=O)[C@@H](Cc2ccc3ccccc3c2)NC(C)=O)C(=O)N[C@H](Cc2ccc(NC(C)=O)cc2)C(=O)N[C@@H](CC(C)C)C(=O)N[C@@H](CCCCNC(C)C)C(=O)N2CCC[C@H]2C(=O)N[C@H](C)C(N)=O)cc1 (single isomer, unassigned) | > 1000 nM
CC(=O)Nc1ccc(C[C@H](NC(=O)[C@H](CO)NC(=O)[C@@H](Cc2cccnc2)NC(=O)[C@H](NC(=O)c2cn[nH]c2N)NC(=O)[C@@H](Cc2ccc3ccccc3c2)NC(C)=O)C(=O)N[C@H](Cc2ccc(NC(C)=O)cc2)C(=O)N[C@@H](CC(C)C)C(=O)N[C@@H](CCCCNC(C)C)C(=O)N2CCC[C@H]2C(=O)N[C@H](C)C(N)=O)cc1 | 2500 nM
CC(=O)Nc1ccc(C[C@H](NC(=O)[C@H](CO)NC(=O)[C@@H](Cc2cccnc2)NC(=O)[C@@H](Cc2ccc(Cl)cc2)NC(=O)[C@H](NC(C)=O)N(C)C(=O)c2ccc3ccccc3c2)C(=O)N[C@H](Cc2ccc(NC(C)=O)cc2)C(=O)N[C@@H](CC(C)C)C(=O)N[C@@H](CCCCNC(C)C)C(=O)N2CCC[C@H]2C(=O)N[C@H](C)C(N)=O)cc1 | 9.2 nM
CC(=O)Nc1ccc(C[C@H](NC(=O)[C@H](CO)NC(=O)[C@@H](Cc2cccnc2)NC(=O)[C@@H](Cc2ccc(Cl)cc2)NC(=O)[C@@H](Cc2ccc3ccccc3c2)NC(C)=O)C(=O)N[C@H](Cc2ccc(NC(C)=O)cc2)C(=O)N[C@@H](CC(C)C)C(=O)N[C@@H](CCCCNC(C)C)C(=O)N2CCC[C@H]2C(=O)N[C@H](C)C(N)=O)cc1 | 0.3 nM
CC(=O)Nc1ccc(C[C@@H](NC(=O)[C@@H](NC(=O)c2ccc(NC(C)=O)cc2)NC(=O)[C@H](CO)NC(=O)[C@@H](Cc2cccnc2)NC(=O)[C@@H](Cc2ccc(Cl)cc2)NC(=O)[C@@H](Cc2ccc3ccccc3c2)NC(C)=O)C(=O)N[C@@H](CC(C)C)C(=O)N[C@@H](CCCCNC(C)C)C(=O)N2CCC[C@H]2C(=O)N[C@H](C)C(N)=O)cc1 | 0.51 nM
CC(=O)Nc1ccc(C[C@H](NC(=O)[C@H](CO)NC(=O)[C@@H](Cc2cccnc2)NC(=O)[C@@H](Cc2ccc(Cl)cc2)NC(=O)[C@@H](Cc2ccc3ccccc3c2)NC(C)=O)C(=O)N[C@H](Cc2ccc(NC(C)=O)cc2)C(=O)N[C@H](C(=O)N[C@@H](CCCCNC(C)C)C(=O)N2CCC[C@H]2C(=O)N[C@H](C)C(N)=O)N(C)C(C)=O)cc1 | 1.7 nM
CC(=O)Nc1ccc(C[C@H](NC(=O)[C@H](CO)NC(=O)[C@@H](Cc2cccnc2)NC(=O)[C@@H](Cc2ccc(Cl)cc2)NC(=O)[C@H](Cc2ccc3ccccc3c2)NC(C)=O)C(=O)N[C@H](Cc2ccc(NC(C)=O)cc2)C(=O)N[C@@H](CC(C)C)C(=O)N[C@@H](CCCCNC(C)C)C(=O)N2CCC[C@H]2C(=O)N[C@H](C)C(N)=O)cc1 | 0.64 nM
CC(=O)Nc1ccc(C[C@H](NC(=O)[C@H](CO)NC(=O)[C@@H](Cc2cccnc2)NC(=O)[C@@H](Cc2ccc(Cl)cc2)NC(=O)[C@@H](Cc2ccc3ccccc3c2)NC(C)=O)C(=O)N[C@H](Cc2ccc(NC(C)=O)cc2)C(=O)N[C@@H](CC(C)C)C(=O)N[C@@H](CCCCNC(C)C)C(=O)N2CCC[C@H]2C(=O)N[C@H](C(N)=O)N(C)C=O)cc1 | 0.67 nM
CC(=O)Nc1ccc(C[C@H](NC(=O)[C@H](CO)NC(=O)[C@@H](NC(=O)c2ccncc2)NC(=O)[C@@H](Cc2ccc(Cl)cc2)NC(=O)[C@@H](Cc2ccc3ccccc3c2)NC(C)=O)C(=O)N[C@H](Cc2ccc(NC(C)=O)cc2)C(=O)N[C@@H](CC(C)C)C(=O)N[C@@H](CCCCNC(C)C)C(=O)N2CCC[C@H]2C(=O)N[C@H](C)C(N)=O)cc1 (single isomer, unassigned) | 1.4 nM
CC(=O)Nc1ccc(C[C@H](NC(=O)[C@@H](NC=O)NC(=O)[C@@H](Cc2cccnc2)NC(=O)[C@@H](Cc2ccc(Cl)cc2)NC(=O)[C@@H](Cc2ccc3ccccc3c2)NC(C)=O)C(=O)N[C@H](Cc2ccc(NC(C)=O)cc2)C(=O)N[C@@H](CC(C)C)C(=O)N[C@@H](CCCCNC(C)C)C(=O)N2CCC[C@H]2C(=O)N[C@H](C)C(N)=O)cc1 (single isomer, unassigned) | 0.63 nM
